Laboratory results from article PMC4636458 (Molecular cancer therapeutics, 2015).
Where two headings read alike, the source gives them in different places.

Target: recombinant human ezrin (Homo sapiens, UniProt P15311)
Assay: SPR
Type: binding
Details: read-out: KD (μM)^a, HBS-P pH 7.4, 2-10% DMSO, room temperature
In short: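 Untagged full-length recombinant human ezrin was expressed in E. coli M15 [pREP4] from a pQE16 vector. It was amine-coupled (~10,000 RU) in sodium acetate pH 4.5 to the second flow cell of a CM5 chip, with the first flow cell left empty for background subtraction. Running buffer was HBS-P (10 mM HEPES pH 7.4, 150 mM NaCl, 0.05% P20) with 2–10% DMSO. Seven concentrations (0.78–50 μM) were injected in triplicate over ezrin and control surfaces.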

Sequence of recombinant human ezrin (P15311 whole entry): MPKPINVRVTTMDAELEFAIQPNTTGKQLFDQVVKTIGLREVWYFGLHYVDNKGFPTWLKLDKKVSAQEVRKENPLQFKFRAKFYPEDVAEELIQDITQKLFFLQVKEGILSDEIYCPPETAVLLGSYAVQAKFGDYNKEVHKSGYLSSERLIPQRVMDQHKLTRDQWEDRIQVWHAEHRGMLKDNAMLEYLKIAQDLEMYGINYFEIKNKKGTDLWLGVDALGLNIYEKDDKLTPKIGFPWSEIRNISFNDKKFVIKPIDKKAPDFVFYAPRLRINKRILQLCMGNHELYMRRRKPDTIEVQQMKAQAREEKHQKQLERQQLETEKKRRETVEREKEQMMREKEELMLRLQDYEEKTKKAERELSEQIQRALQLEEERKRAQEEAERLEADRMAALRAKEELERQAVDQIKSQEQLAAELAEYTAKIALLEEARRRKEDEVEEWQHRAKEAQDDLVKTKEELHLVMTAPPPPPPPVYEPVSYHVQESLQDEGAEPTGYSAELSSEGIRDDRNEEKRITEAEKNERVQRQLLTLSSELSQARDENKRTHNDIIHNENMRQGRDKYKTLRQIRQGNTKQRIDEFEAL

Compound	Kd (n=3)	Kd (n=5)	further results
CN1CCN(c2ccc(Nc3c4ccccc4nc4ccccc34)cc2)CC1 [MMV006172]	6.1 ± 2.8 µM	–	–
CC1CCN(Cc2ccc(NC(=O)c3cc4ccc5cccnc5c4[nH]3)cc2)CC1 [MMV020549]	10.7 ± 0.4 µM	–	–
CCOC(=O)c1cn(CC)c2cc(N(C)CCc3ccc(OC)c(OC)c3)c(F)cc2c1=O [MMV665977]	–	3.1 ± 1.6 µM	–
COc1ccc(CCN2CCC(CN(C)Cc3cnn(-c4ccccc4)c3)CC2)cc1 [MMV666069]	–	2.1 ± 1 µM	–
CCn1c(SCC(=O)Nc2cc(C(F)(F)F)ccc2Cl)nc2ccccc2c1=O [MMV666103]	–	–	Kd (n=4): 2.6 ± 1 µM
CN(N=O)C1=C(NC2CCCCC2)C(=O)c2ccccc2C1=O [MMV667492]	–	–	Kd (n=2): 29.4 ± 4.4 µM
